ChEMBL document CHEMBL1153099, “2,4-Diaryl-4,6,7,8-tetrahydroquinazolin-5(1H)-one derivatives as anti-HBV agents targeting at capsid assembly” (Bioorg Med Chem Lett, 2010)

How the values were obtained:
Hepatitis B virus = assay: Antiviral activity against HBV infected in human HepG2.2.15 cells assessed as inhibition of viral DNA replication; format: functional, organism-based, HepG2 2.2.15
Method in brief: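 HepG2.2.15 cells, which secrete virus-like particles. Reference anti-HBV agents were run as positive controls. IC50 is the mean of three experiments. A compound with no activity at its maximum nontoxic concentration was scored as not active.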

[1] = Cytotoxicity against human HepG2(2.2.15) cells; format: cell-based
Method in brief: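 Viability of HepG2.2.15 cells was read after 48 h of compound exposure. Cytotoxic IC50 is the mean of three experiments.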

[2] = Therapeutic index, ratio of IC50 for human HepG2(2.2.15) cells to IC50 for HBV; format: cell-based; conditions: read-out: Ratio IC50
[3] = Hepatitis B virus, HepG2 2.2.15, read-out: IC50

With `O=C1CCCC2=C1C(c1ccc(F)cc1Cl)N=C(c1ccco1)N2` (centres undefined) the IC50 (Hepatitis B virus; hepg2 2.2.15) was “Not Active” and the IC50 [1] was 717 µM.

Work on `CC1(C)CC(=O)C2=C(C1)NC(c1cccnc1)=NC2c1ccc(F)cc1Cl` (centres undefined) yielded an IC50 (Hepatitis B virus; [3]) of 0.44 µM, an IC50 [1] of 624 µM and a selectivity ratio [2] of 1420.

For `CC1(C)CC(=O)C2=C(C1)NC(c1cccnc1)=NC2c1ccccc1Cl` (centres undefined), the IC50 (Hepatitis B virus; [3]) was 26.2 µM, the IC50 [1] was 67.3 µM and the selectivity ratio [2] was 2.56.

With `O=C1CCCC2=C1C(c1ccccc1)N=C(c1ccccn1)N2` (centres undefined) the IC50 (Hepatitis B virus; [3]) was 6.6 µM, the IC50 [1] was 571 µM and the selectivity ratio [2] was 86.6.

In the case of `O=C1CCCC2=C1C(c1ccccc1)N=C(c1cccnc1)N2` (centres undefined), the IC50 (Hepatitis B virus; hepg2 2.2.15) is reported as “Not Active” and the IC50 [1] is reported as 369 µM.

For `O=C1CCCC2=C1C(c1ccc(F)cc1Cl)N=C(c1nccs1)N2` (centres undefined), the IC50 (Hepatitis B virus; [3]) was 8.75 µM, the IC50 [1] was 47.7 µM and the selectivity ratio [2] was 5.73.

`O=C1CCCC2=C1C(c1ccc(F)cc1Cl)N=C(c1cnccn1)N2` (centres undefined) gave an IC50 (Hepatitis B virus; [3]) of 2.3 µM, an IC50 [1] of 777 µM and a selectivity ratio [2] of 338.

With `CC1(C)CC(=O)C2=C(C1)NC(c1c(F)cc(F)cc1F)=NC2c1ccc(F)cc1Cl` (centres undefined) the IC50 (Hepatitis B virus; hepg2 2.2.15) was “Not Active” and the IC50 [1] was 5.6 µM.

In the case of `O=C1CCCC2=C1C(c1ccc(F)cc1)N=C(c1ccccn1)N2` (centres undefined), the IC50 (Hepatitis B virus; hepg2 2.2.15) is reported as “Not Active” and the IC50 [1] is reported as 516 µM.

`O=C1CCCC2=C1C(c1ccc(F)cc1Cl)N=C(c1cccnc1)N2` (centres undefined) showed an IC50 (Hepatitis B virus; [3]) of 25.1 µM and an IC50 [1] of 82.8 µM.

For `CC1(C)CC(=O)C2=C(C1)NC(c1ccncc1)=NC2c1ccc(F)cc1Cl` (centres undefined), the IC50 (Hepatitis B virus; [3]) was 4.92 µM, the IC50 [1] was 135 µM and the selectivity ratio [2] was 27.3.

With `O=C1CCCC2=C1C(c1ccc(F)cc1Cl)N=C(c1ncccc1F)N2` (centres undefined) the IC50 (Hepatitis B virus; [3]) was 1.1 µM, the IC50 [1] was 1370 µM and the selectivity ratio [2] was 1240.

For `O=C1CCCC2=C1C(c1ccc(F)cc1Cl)N=C(c1c(F)cc(F)cc1F)N2` (centres undefined), the IC50 (Hepatitis B virus; hepg2 2.2.15) was “Not Active” and the IC50 [1] was 123 µM.

For `CC1(C)CC(=O)C2=C(C1)NC(c1cccnc1)=NC2c1ccc(F)cc1` (centres undefined), the IC50 (Hepatitis B virus; [3]) was 25.3 µM, the IC50 [1] was 145 µM and the selectivity ratio [2] was 5.73.

With `O=C1CCCC2=C1C(c1ccccc1Cl)N=C(c1cnccn1)N2` (centres undefined) the IC50 (Hepatitis B virus; hepg2 2.2.15) was “Not Active” and the IC50 [1] was 1470 µM.

`CC1(C)CC(=O)C2=C(C1)NC(c1ncc(F)cc1F)=NC2c1ccc(F)cc1Cl` (centres undefined) showed an IC50 (Hepatitis B virus; [3]) of 1.05 µM, an IC50 [1] of 41.2 µM and a selectivity ratio [2] of 39.2.

For `CC1(C)CC(=O)C2=C(C1)NC(c1nccs1)=NC2c1ccc(F)cc1Cl` (centres undefined), the IC50 (Hepatitis B virus; [3]) was 3.12 µM, the IC50 [1] was 57 µM and the selectivity ratio [2] was 19.2.

In the case of `CC1(C)CC(=O)C2=C(C1)NC(c1cnccn1)=NC2c1ccccc1Cl` (centres undefined), the IC50 (Hepatitis B virus; hepg2 2.2.15) is reported as “Not Active” and the IC50 [1] is reported as 623 µM.

For `COC(=O)C1=C(C)NC(c2ncc(F)cc2F)=N[C@H]1c1ccc(F)cc1Cl`, the IC50 (Hepatitis B virus; [3]) was 0.78 µM and the IC50 [1] was 567 µM.

Work on `CC1(C)CC(=O)C2=C(C1)NC(c1cnccn1)=NC2c1ccc(F)cc1Cl` (centres undefined) yielded an IC50 (Hepatitis B virus; [3]) of 14.2 µM, an IC50 [1] of 773 µM and a selectivity ratio [2] of 54.5.

With `CC1(C)CC(=O)C2=C(C1)NC(c1ncccc1F)=NC2c1ccc(F)cc1Cl` (centres undefined) the IC50 (Hepatitis B virus; hepg2 2.2.15) was “Not Active” and the IC50 [1] was 371 µM.

For `O=C1CCCC2=C1C(c1ccccc1Cl)N=C(c1cccnc1)N2` (centres undefined), the IC50 (Hepatitis B virus; hepg2 2.2.15) was “Not Active” and the IC50 [1] was 1120 µM.

Compound `O=C1CCCC2=C1C(c1ccc(F)cc1Cl)N=C(c1ccncc1)N2` (centres undefined) has an IC50 (Hepatitis B virus; [3]) of 16.5 µM, an IC50 [1] of 142 µM and a selectivity ratio [2] of 8.6.

Work on `CC1(C)CC(=O)C2=C(C1)NC(c1cccnc1)=NC2c1ccccc1` (centres undefined) yielded an IC50 (Hepatitis B virus; [3]) of 22.4 µM, an IC50 [1] of 173 µM and a selectivity ratio [2] of 7.74.

With `O=C1CCCC2=C1C(c1ccccc1Cl)N=C(c1ccccn1)N2` (centres undefined) the IC50 (Hepatitis B virus; hepg2 2.2.15) was “Not Active” and the IC50 [1] was 589 µM.

For `O=C1CCCC2=C1C(c1ccc(F)cc1Cl)N=C(c1ccccn1)N2` (centres undefined), the IC50 (Hepatitis B virus; [3]) was 4.3 µM, the IC50 [1] was 620 µM and the selectivity ratio [2] was 144.

For `O=C1CCCC2=C1C(c1ccc(F)cc1)N=C(c1cccnc1)N2` (centres undefined), the IC50 (Hepatitis B virus; hepg2 2.2.15) was “Not Active” and the IC50 [1] was 280 µM.

`Nc1ccn([C@@H]2CS[C@H](CO)O2)c(=O)n1` [LAMIVUDINE] gave an IC50 (Hepatitis B virus; [3]) of 0.22 µM.
